{"source": "ChEMBL document CHEMBL3091366", "about": "“New 5-Aryl-1H-imidazoles display in vitro antitumor activity against apoptosis-resistant cancer models, including melanomas, through mitochondrial targeting” (J Med Chem, 2013)", "key": {"RXF 393": {"system": "RXF 393", "assay": "Cytotoxicity against human RXF393 cells assessed as residual growth at 10 uM", "format": "functional"}, "HOP-92": {"system": "HOP-92", "assay": "Cytotoxicity against human HOP92 cells assessed as residual growth at 10 uM", "format": "functional"}, "[1]": {"assay": "Cytotoxicity against human Hs578T cells assessed as residual growth at 10 uM", "format": "functional, Hs-578T"}, "SK-MEL-28 [2]": {"system": "SK-MEL-28", "assay": "Cytotoxicity against apoptotic-resistant human SK-MEL-28 cells assessed as cell death at 5 uM after 72 hrs by quantitative videomicroscopy", "format": "functional, cell-based", "method_in_brief": "(§1)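 SK-MEL-28 cells exposed to 5 µM for 24, 48 and 72 h. Cell cycle was read by flow cytometry with propidium iodide plus TUNEL double staining (APO-Direct kit), in quadruplicate. Videomicroscopy photographed each field every 4 min over 72 h. Global growth is cells at a time point divided by cells at time 0; the treated/control ratio gives GGR. Cell death was judged from morphology. Run twice, in triplicate and in quadruplicate.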"}, "786-0": {"system": "786-0", "assay": "Cytotoxicity against human 786-0 cells assessed as residual growth at 10 uM", "format": "functional"}, "[3]": {"assay": "Cytotoxicity against human UACC257 cells assessed as residual growth at 10 uM", "format": "functional, UACC-257"}, "NHDF": {"system": "NHDF", "assay": "Cytotoxicity against human NHDF cells assessed as growth inhibition after 72 hrs by MTT-based colorimetric assay", "format": "cell-based", "method_in_brief": "(§2)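 MTT colorimetric assay, 72 h exposure to the fumarate salt. Read-out is reduction of MTT to formazan by living cells. IC50 is the concentration that reduces the whole cell population by 50%. Six replicates per condition. Where compounds were not tested on every line, apoptosis-sensitive lines were PC3, MCF-7, LoVo and B16F10, and apoptosis-resistant lines were U373, T98G, A549 and SK-MEL-28.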"}, "[4]": {"assay": "Cytotoxicity against human OVCAR5 cells assessed as residual growth at 10 uM", "format": "functional, OVCAR-5"}, "HT-29": {"system": "HT-29", "assay": "Cytotoxicity against human HT-29 cells assessed as residual growth at 10 uM", "format": "functional"}, "MOLT-4": {"system": "MOLT-4", "assay": "Cytotoxicity against human MOLT4 cells assessed as residual growth at 10 uM", "format": "functional"}, "PC-3": {"system": "PC-3", "assay": "Cytotoxicity against apoptotic-sensitive human PC3 cells assessed as growth inhibition after 72 hrs by MTT-based colorimetric assay", "format": "functional, cell-based", "settings": "Homo sapiens, PC-3, 72 h", "method_in_brief": "as §2"}, "[5]": {"assay": "Cytotoxicity against human NCI-ADR-RES cells assessed as residual growth at 10 uM", "format": "functional"}, "ACHN": {"system": "ACHN", "assay": "Cytotoxicity against human ACHN cells assessed as residual growth at 10 uM", "format": "functional"}, "SK-MEL-28 [6]": {"system": "SK-MEL-28", "assay": "Cytostatic activity against apoptotic-resistant human SK-MEL-28 cells assessed as growth inhibition at 5 uM after 48 to 72 hrs by quantitative videomicroscopy", "format": "functional", "settings": "read-out: GI", "method_in_brief": "as §1"}, "A549": {"system": "A549", "assay": "Cytotoxicity against apoptotic-resistant human A549 cells assessed as growth inhibition after 72 hrs by MTT-based colorimetric assay", "format": "functional, cell-based", "settings": "Homo sapiens, A549, 72 h", "method_in_brief": "as §2"}, "SK-MEL-2": {"system": "SK-MEL-2", "assay": "Cytotoxicity against human SK-MEL-2 cells assessed as residual growth at 10 uM", "format": "functional"}, "DU-145": {"system": "DU-145", "assay": "Cytotoxicity against human DU145 cells assessed as residual growth at 10 uM", "format": "functional"}, "RPMI-8226": {"system": "RPMI-8226", "assay": "Cytotoxicity against human RPMI8226 cells assessed as residual growth at 10 uM", "format": "functional"}, "LoVo": {"system": "LoVo", "assay": "Cytotoxicity against apoptotic-sensitive human LoVo cells assessed as growth inhibition after 72 hrs by MTT-based colorimetric assay", "format": "functional, cell-based", "settings": "Homo sapiens, LoVo, 72 h", "method_in_brief": "as §2"}, "OVCAR-3": {"system": "OVCAR-3", "assay": "Cytotoxicity against human OVCAR3 cells assessed as residual growth at 10 uM", "format": "functional"}, "B16-F10": {"system": "B16-F10", "assay": "Cytotoxicity against apoptotic-sensitive mouse B16F10 cells assessed as growth inhibition after 72 hrs by MTT-based colorimetric assay", "format": "functional, cell-based", "settings": "B16-F10, 72 h", "method_in_brief": "as §2"}, "T98G": {"system": "T98G", "assay": "Cytotoxicity against apoptotic-resistant human T98G cells assessed as growth inhibition after 72 hrs by MTT-based colorimetric assay", "format": "functional, cell-based", "settings": "Homo sapiens, T98G, 72 h", "method_in_brief": "as §2"}, "SF-295": {"system": "SF-295", "assay": "Cytotoxicity against human SF295 cells assessed as residual growth at 10 uM", "format": "functional"}, "SK-MEL-28 [7]": {"system": "SK-MEL-28", "assay": "Induction of ROS production in human SK-MEL-28 cells at 5 uM by DCFH-DA staining-based flow cytometry", "format": "functional, cell-based", "settings": "TDE = time-dependent effect", "method_in_brief": "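SKMEL-28 cells exposed to 5 µM over a time course, washed twice, stained 1 h at 37 °C with 20 µM DCFH-DA in phenol red-free RPMI, washed twice, trypsinized; ROS-driven probe oxidation read as fluorescence by flow cytometry. Run once in quadruplicate; mean ± SEM.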"}, "SK-MEL-28 [8]": {"system": "SK-MEL-28", "assay": "Cytotoxicity against apoptotic-resistant human SK-MEL-28 cells assessed as growth inhibition after 72 hrs by MTT-based colorimetric assay", "format": "functional, cell-based", "settings": "Homo sapiens, SK-MEL-28, 72 h", "method_in_brief": "as §2"}, "M14": {"system": "M14", "assay": "Cytotoxicity against human M14 cells assessed as residual growth at 10 uM", "format": "functional"}, "SN12C": {"system": "SN12C", "assay": "Cytotoxicity against human SN12C cells assessed as residual growth at 10 uM", "format": "functional"}, "COLO 205": {"system": "COLO 205", "assay": "Cytotoxicity against human COLO205 cells assessed as residual growth at 10 uM", "format": "functional"}, "NCI-H322M": {"system": "NCI-H322M", "assay": "Cytotoxicity against human NCI-H322M cells assessed as residual growth at 10 uM", "format": "functional"}, "SK-MEL-5": {"system": "SK-MEL-5", "assay": "Cytotoxicity against human SK-MEL-5 cells assessed as residual growth at 10 uM", "format": "functional"}, "HL-60(TB)": {"system": "HL-60(TB)", "assay": "Cytotoxicity against human HL-60(TB) cells assessed as residual growth at 10 uM", "format": "functional"}, "BT-549": {"system": "BT-549", "assay": "Cytotoxicity against human BT549 cells assessed as residual growth at 10 uM", "format": "functional"}, "SW-620": {"system": "SW-620", "assay": "Cytotoxicity against human SW620 cells assessed as residual growth at 10 uM", "format": "functional"}, "U-251": {"system": "U-251", "assay": "Cytotoxicity against human U251 cells assessed as residual growth at 10 uM", "format": "functional"}, "Melanoma cell": {"system": "Melanoma cell", "assay": "Cytotoxicity against human Melanoma cells assessed as growth inhibition after 72 hrs by MTT-based colorimetric assay", "format": "functional", "method_in_brief": "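Eleven human primary melanoma cultures treated for 72 h with the fumarate salt. Growth inhibition read by colorimetric MTT assay, with IC50 taken as 50% reduction of the cell population. Maximal concentration tested was 100 µM. Run once in sextuplicate.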"}, "SF-268": {"system": "SF-268", "assay": "Cytotoxicity against human SF268 cells assessed as residual growth at 10 uM", "format": "functional"}, "SK-MEL-28 [9]": {"system": "SK-MEL-28", "assay": "Cell cycle arrest in apoptotic-resistant human SK-MEL-28 cells at 5 uM after 24 to 72 hrs by double propidium iodide staining-based flow cytometry", "format": "functional", "method_in_brief": "as §1"}, "K562": {"system": "K562", "assay": "Cytotoxicity against human K562 cells assessed as residual growth at 10 uM", "format": "functional"}, "SK-MEL-28 [10]": {"system": "SK-MEL-28", "assay": "Effect on oxygen consumption in human SK-MEL-28 cells at 10 uM after 72 hrs by oxygraphic analysis", "format": "functional, cell-based", "method_in_brief": "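SKMEL-28 cells pre-incubated 72 h with 10^-5 M compound or untreated; five million cells per chamber in phenol red-free DMEM (glucose 1 g/L, pyruvate 110 mg/L). ROUTINE respiration recorded by high-resolution respirometry (Clark electrode), 37 °C, continuous stirring from chamber closure; O2 consumption slopes taken as routine respiration.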"}, "[11]": {"assay": "Cytotoxicity against human UO31 cells assessed as residual growth at 10 uM", "format": "functional, UO-31"}, "[12]": {"assay": "Cytotoxicity against human OVCAR4 cells assessed as residual growth at 10 uM", "format": "functional, OVCAR-4"}}, "note": "The source made the active and inactive calls. No cut-off for these calls is given here."}
{"smiles": "C=CCCCCOc1ccccc1-c1cnc(OCCCCC=C)n1C", "values": [{"measurement": "Activity", "setting": "RXF 393", "result": 90.54, "unit": "%"}, {"measurement": "Activity", "setting": "HOP-92", "result": 75.18, "unit": "%"}, {"measurement": "Activity", "setting": "[1]", "result": 66.38, "unit": "%"}, {"measurement": "Activity", "setting": "SK-MEL-28 [2]", "result": "inactive"}, {"measurement": "Activity", "setting": "786-0", "result": 106.84, "unit": "%"}, {"measurement": "Activity", "setting": "[3]", "result": 66.63, "unit": "%"}, {"measurement": "IC50", "setting": "NHDF", "result": 36, "unit": "µM"}, {"measurement": "Activity", "setting": "[4]", "result": 95.17, "unit": "%"}, {"measurement": "Activity", "setting": "HT-29", "result": 18.11, "unit": "%"}, {"measurement": "Activity", "setting": "MOLT-4", "result": 91.38, "unit": "%"}, {"measurement": "IC50", "setting": "PC-3", "result": 9, "unit": "µM"}, {"measurement": "Activity", "setting": "[5]", "result": 30.38, "unit": "%"}, {"measurement": "Activity", "setting": "ACHN", "result": 84.54, "unit": "%"}, {"measurement": "inhibition of growth at 5 µM", "setting": "SK-MEL-28 [6]", "result": 50, "unit": "%"}, {"measurement": "IC50", "setting": "A549", "result": 7, "unit": "µM"}, {"measurement": "Activity", "setting": "SK-MEL-2", "result": 46.08, "unit": "%"}, {"measurement": "Activity", "setting": "DU-145", "result": 92.64, "unit": "%"}, {"measurement": "Activity", "setting": "RPMI-8226", "result": 80.75, "unit": "%"}, {"measurement": "IC50", "setting": "LoVo", "result": 5, "unit": "µM"}, {"measurement": "Activity", "setting": "OVCAR-3", "result": 51.28, "unit": "%"}, {"measurement": "IC50", "setting": "B16-F10", "result": 7, "unit": "µM"}, {"measurement": "IC50", "setting": "T98G", "result": 4, "unit": "µM"}, {"measurement": "Activity", "setting": "SF-295", "result": 70.07, "unit": "%"}, {"measurement": "Activity", "setting": "SK-MEL-28 [7]", "result": "tde"}, {"measurement": "IC50", "setting": "SK-MEL-28 [8]", "result": 5, "unit": "µM"}, {"measurement": "Activity", "setting": "M14", "result": 72.63, "unit": "%"}, {"measurement": "Activity", "setting": "SN12C", "result": 91.09, "unit": "%"}, {"measurement": "Activity", "setting": "COLO 205", "result": 46.04, "unit": "%"}, {"measurement": "Activity", "setting": "NCI-H322M", "result": 71.99, "unit": "%"}, {"measurement": "Activity", "setting": "SK-MEL-5", "result": 83.67, "unit": "%"}, {"measurement": "Activity", "setting": "HL-60(TB)", "result": 66.52, "unit": "%"}, {"measurement": "Activity", "setting": "BT-549", "result": 96.77, "unit": "%"}, {"measurement": "Activity", "setting": "SW-620", "result": 30.82, "unit": "%"}, {"measurement": "Activity", "setting": "U-251", "result": 68.59, "unit": "%"}, {"measurement": "Activity", "setting": "Melanoma cell", "result": "Active"}, {"measurement": "Activity", "setting": "SF-268", "result": 79.65, "unit": "%"}, {"measurement": "Activity", "setting": "SK-MEL-28 [9]", "result": "inactive"}, {"measurement": "Activity", "setting": "K562", "result": 30.53, "unit": "%"}, {"measurement": "Activity", "setting": "SK-MEL-28 [10]", "result": "Active"}, {"measurement": "Activity", "setting": "[11]", "result": 69.27, "unit": "%"}, {"measurement": "Activity", "setting": "[12]", "result": 97.91, "unit": "%"}]}
